Assay results reported in ChEMBL document CHEMBL1144562, “Synthesis of a new class of 2-anilino substituted nicotinyl arylsulfonylhydrazides as potential anticancer and antibacterial agents” (2007).
Values after ≈ are worked out from the molar mass of the structure shown.

Experiments:
HCC 2998 = assay: Antitumor activity against HCC2998 cells; type: functional; conditions: Homo sapiens
A549 = assay: Antitumor activity against A549 cells; type: functional; conditions: Homo sapiens
SNB-75 = assay: Antitumor activity against SNB75 cells; type: functional; conditions: Homo sapiens
Summary of the method: (§1)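 Tested in the NCI 60-human-tumour-cell-line panel at five concentrations, in 10-fold dilutions from 10^-4 to 10^-8 M. Three parameters were taken from the dose-response data, each as log10 of the molar concentration: GI50 (50% net growth inhibition), TGI (total growth inhibition) and LC50 (50% net cell death).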

HT-29 = assay: Antitumor activity against HT29 cells; type: functional; conditions: Homo sapiens
COLO 205 = assay: Antitumor activity against COLO205 cells; type: functional; conditions: Homo sapiens
SW-620 = assay: Antitumor activity against SW620 cells; type: functional; conditions: Homo sapiens; summary of the method: as §1
HCT-15 = assay: Antitumor activity against HCT15 cells; type: functional; conditions: Homo sapiens
786-0 = assay: Antitumor activity against 786-0 cells; type: functional; conditions: Homo sapiens
HCT-116 = assay: Antitumor activity against HCT116 cells; type: functional; conditions: Homo sapiens
TK-10 = assay: Antitumor activity against TK10 cells; type: functional; conditions: Homo sapiens; summary of the method: as §1
[1] = Antitumor activity against HL60 (TB) cells; type: functional, HL-60(TB); conditions: Homo sapiens, HL-60
Summary of the method: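 NCI 60-cell-line in vitro screen (leukaemia subpanel). Compound tested at five 10-fold dilutions from 10^-4 to 10^-8 M. Dose-response parameters: GI50 (concentration giving 50% net growth inhibition), TGI (total growth inhibition) and LC50 (50% net cell death), each reported as log10 of molar concentration.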

Vibrio = assay: Antibacterial activity against Vibrio species after 18 hrs; type: functional
Summary of the method: (§2)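 Disc diffusion (Kirby–Bauer) on Mueller-Hinton agar inoculated with fresh bacteria at 1-5 × 10^4 cfu mL-1. Compounds were dissolved in DMF at a range of concentrations, and discs were placed in triplicate. Plates were incubated at 30 °C for 18 h. MIC was taken as the lowest concentration giving no visible bacterial growth on the plate.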

OVCAR-4 = assay: Antitumor activity against OVCAR4 cells; type: functional; conditions: Homo sapiens
Bacillus subtilis = assay: Antibacterial activity against Bacillus subtilis MTCC 441 after 18 hrs; type: functional; conditions: MTCC 441, 18 h; summary of the method: as §2
OVCAR-8 = assay: Antitumor activity against OVCAR8 cells; type: functional; conditions: Homo sapiens
UACC-257 = assay: Antitumor activity against UACC257 cells; type: functional; conditions: Homo sapiens; summary of the method: as §1
Pseudomonas aeruginosa = assay: Antibacterial activity against Pseudomonas aeruginosa MTCC 424 after 18 hrs; type: functional; conditions: MTCC 424, 18 h; summary of the method: as §2
SK-OV-3 = assay: Antitumor activity against SKOV3 cells; type: functional; conditions: Homo sapiens; summary of the method: as §1
SK-MEL-28 = assay: Antitumor activity against SK-MEL-28 cells; type: functional; conditions: Homo sapiens
NCI-H226 = assay: Antitumor activity against NCI-H226 cells; type: functional; conditions: Homo sapiens
[2] = Antitumor activity against MALME 3M cells; type: functional; conditions: Homo sapiens
Escherichia coli = assay: Antibacterial activity against Escherichia coli MTCC 448 after 18 hrs; type: functional; conditions: MTCC 448, 18 h; summary of the method: as §2
M14 = assay: Antitumor activity against M14 cells; type: functional; conditions: Homo sapiens
SF-268 = assay: Antitumor activity against SF268 cells; type: functional; conditions: Homo sapiens
T47D = assay: Antitumor activity against T47D cells; type: functional; conditions: Homo sapiens; summary of the method: as §1
PC-3 = assay: Antitumor activity against PC3 cells; type: functional; conditions: Homo sapiens
HOP-62 = assay: Antitumor activity against HOP62 cells; type: functional; conditions: Homo sapiens
DU-145 = assay: Antitumor activity against DU145 cells; type: functional; conditions: Homo sapiens
SF-539 = assay: Antitumor activity against SF539 cells; type: functional; conditions: Homo sapiens
SF-295 = assay: Antitumor activity against SF295 cells; type: functional; conditions: Homo sapiens
[3] = system: Staphylococcus epidermidis; assay: Antibacterial activity against Staphylococcus epidermidis MTCC 435 after 18 hrs; type: functional; conditions: MTCC 435, 18 h; summary of the method: as §2
SNB-19 = assay: Antitumor activity against SNB19 cells; type: functional; conditions: Homo sapiens; summary of the method: as §1
U-251 = assay: Antitumor activity against U251 cells; type: functional; conditions: Homo sapiens; summary of the method: as §1
MOLT-4 = assay: Antitumor activity against MOLT4 cells; type: functional; conditions: Homo sapiens
CCRF-CEM = assay: Antitumor activity against CCRF-CEM cells; type: functional; conditions: Homo sapiens
[4] = Antitumor activity against LOX IMV1 cells; type: functional; conditions: Homo sapiens
MCF7 = assay: Antitumor activity against MCF7 cells; type: functional; conditions: Homo sapiens
MDA-MB-231 = assay: Antitumor activity against MDA-MB-231 cells; type: functional; conditions: Homo sapiens
KM12 = assay: Antitumor activity against KM12 cells; type: functional; conditions: Homo sapiens
A498 = assay: Antitumor activity against A498 cells; type: functional; conditions: Homo sapiens
ACHN = assay: Antitumor activity against ACHN cells; type: functional; conditions: Homo sapiens
[5] = read-out: Log LC50 (the source's name) (converted)

For CC(=O)Nc1ccc(S(=O)(=O)NNC(=O)c2cccnc2Nc2ccc(Cl)cc2)cc1, the GI50 (HCC 2998) was 8.32 µM, the LC50 (HCC 2998) was > 100 µM and the TGI (HCC 2998; read-out: Log TGI (converted)) was > 100 µM. For the same compound, the GI50 (A549) was 32.4 µM, the LC50 (A549) was > 100 µM and the TGI (A549; read-out: Log TGI (converted)) was > 100 µM. For the same compound, the GI50 (SNB-75) was 5.5 µM, the CC50 (SNB-75; [5]) was > 100 µM and the TGI (SNB-75; read-out: Log TGI (converted)) was > 100 µM. For the same compound, the GI50 (HT-29) was 3.98 µM, the LC50 (HT-29) was > 100 µM and the TGI (HT-29; read-out: Log TGI (converted)) was > 100 µM. The GI50 (COLO 205) was 10.2 µM, the LC50 (COLO 205) was > 100 µM and the TGI (COLO 205; read-out: Log TGI (converted)) was 57.5 µM. For the same compound, the GI50 (SW-620) was 7.59 µM, the CC50 (SW-620; [5]) was > 100 µM and the TGI (SW-620; read-out: Log TGI (converted)) was > 100 µM. The GI50 (HCT-15) was 13.8 µM, the LC50 (HCT-15) was > 100 µM and the TGI (HCT-15; read-out: Log TGI (converted)) was > 100 µM. For the same compound, the GI50 (786-0) was 47.9 µM, the LC50 (lethal concentration, 50%) (786-0) was > 100 µM and the TGI (786-0; read-out: Log TGI (converted)) was > 100 µM. For the same compound, the GI50 (HCT-116) was 7.24 µM, the LC50 (HCT-116) was > 100 µM and the TGI (HCT-116; read-out: Log TGI (converted)) was > 100 µM. The GI50 (TK-10) was 25.1 µM, the LC50 (TK-10) was > 100 µM and the TGI (TK-10; read-out: Log TGI (converted)) was > 100 µM. The GI50 [1] was 9.77 µM, the LC50 [1] was > 100 µM and the TGI ([1]; read-out: Log TGI (converted)) was > 100 µM. For the same compound, the MIC (Vibrio) was 18 µg/mL (≈ 39.1 µM), the GI50 (OVCAR-4) was 44.7 µM and the LC50 (lethal concentration, 50%) (OVCAR-4) was > 100 µM. For the same compound, the TGI (OVCAR-4; read-out: Log TGI (converted)) was > 100 µM, the MIC (Bacillus subtilis) was 17 µg/mL (≈ 37 µM) and the GI50 (OVCAR-8) was 36.3 µM. The CC50 (OVCAR-8; [5]) was > 100 µM, the TGI (OVCAR-8; read-out: Log TGI (converted)) was > 100 µM and the GI50 (UACC-257) was 89.1 µM. The LC50 (UACC-257) was > 100 µM, the TGI (UACC-257; read-out: Log TGI (converted)) was > 100 µM and the MIC (Pseudomonas aeruginosa) was > 25 µg/mL. The GI50 (SK-OV-3) was 57.5 µM, the CC50 (SK-OV-3; [5]) was > 100 µM and the TGI (SK-OV-3; read-out: Log TGI (converted)) was > 100 µM. For the same compound, the GI50 (SK-MEL-28) was 23.4 µM, the LC50 (SK-MEL-28) was > 100 µM and the TGI (SK-MEL-28; read-out: Log TGI (converted)) was > 100 µM. For the same compound, the GI50 (NCI-H226) was 42.7 µM, the CC50 (NCI-H226; [5]) was > 100 µM and the TGI (NCI-H226; read-out: Log TGI (converted)) was > 100 µM. For the same compound, the GI50 [2] was > 100 µM, the CC50 [2, 5] was > 100 µM and the TGI ([2]; read-out: Log TGI (converted)) was > 100 µM. The MIC (Escherichia coli) was 18 µg/mL (≈ 39.1 µM), the GI50 (M14) was 11.5 µM and the LC50 (M14) was > 100 µM. For the same compound, the TGI (M14; read-out: Log TGI (converted)) was > 100 µM, the GI50 (SF-268) was 21.9 µM and the LC50 (SF-268) was > 100 µM. For the same compound, the TGI (SF-268; read-out: Log TGI (converted)) was > 100 µM, the GI50 (T47D) was 6.31 µM and the CC50 (T47D; [5]) was > 100 µM. The TGI (T47D; read-out: Log TGI (converted)) was > 100 µM, the GI50 (PC-3) was 29.5 µM and the LC50 (PC-3) was > 100 µM. For the same compound, the TGI (PC-3; read-out: Log TGI (converted)) was > 100 µM, the GI50 (HOP-62) was > 100 µM and the CC50 (HOP-62; [5]) was > 100 µM. The TGI (HOP-62; read-out: Log TGI (converted)) was > 100 µM, the GI50 (DU-145) was 34.7 µM and the LC50 (DU-145) was > 100 µM. For the same compound, the TGI (DU-145; read-out: Log TGI (converted)) was > 100 µM, the GI50 (SF-539) was 15.5 µM and the LC50 (SF-539) was > 100 µM. For the same compound, the TGI (SF-539; read-out: Log TGI (converted)) was 75.9 µM, the GI50 (SF-295) was 3.47 µM and the CC50 (SF-295; [5]) was > 100 µM. For the same compound, the TGI (SF-295; read-out: Log TGI (converted)) was > 100 µM, the MIC [3] was 22 µg/mL (≈ 47.8 µM) and the GI50 (SNB-19) was 14.1 µM. For the same compound, the CC50 (SNB-19; [5]) was > 100 µM, the TGI (SNB-19; read-out: Log TGI (converted)) was > 100 µM and the GI50 (U-251) was 24 µM. For the same compound, the LC50 (U-251) was > 100 µM, the TGI (U-251; read-out: Log TGI (converted)) was > 100 µM and the GI50 (MOLT-4) was 50.1 µM. The LC50 (MOLT-4) was > 100 µM, the TGI (MOLT-4; read-out: Log TGI (converted)) was > 100 µM and the LC50 (CCRF-CEM) was > 100 µM. The TGI (CCRF-CEM; read-out: Log TGI (converted)) was > 100 µM, the GI50 (CCRF-CEM; read-out: pGI50 (converted)) was 21.4 µM and the GI50 [4] was 24 µM. For the same compound, the LC50 [4] was > 100 µM, the TGI ([4]; read-out: Log TGI (converted)) was > 100 µM and the GI50 (MCF7) was 4.37 µM. The LC50 (MCF7) was > 100 µM, the TGI (MCF7; read-out: Log TGI (converted)) was > 100 µM and the GI50 (MDA-MB-231) was 41.7 µM. The LC50 (MDA-MB-231) was > 100 µM, the TGI (MDA-MB-231; read-out: Log TGI (converted)) was > 100 µM and the GI50 (KM12) was 4.17 µM. The CC50 (KM12; [5]) was > 100 µM, the TGI (KM12; read-out: Log TGI (converted)) was > 100 µM and the GI50 (A498) was 18.6 µM. For the same compound, the LC50 (A498) was > 100 µM, the TGI (A498; read-out: Log TGI (converted)) was > 100 µM and the GI50 (ACHN) was 52.5 µM. For the same compound, the LC50 (ACHN) was > 100 µM and the TGI (ACHN; read-out: Log TGI (converted)) was 75.9 µM.
